# Shown are actives, neighbours in structure and some others; about 4.2% of the full set was active somewhere.
# KCNQ1 inh = human KCNQ1 channel inhibition. P51787. CHO-K1 KCNQ1, FluxOR thallium flux fluorescence; hits give high values. B-score at 10 µM. 310,000 tested, 1.3% active. AID 2642;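 active = compounds whose thallium flux B-score, printed positive for inhibition, exceeds three library SD while starting fluorescence stays within three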;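 note: channel opened by potassium depolarization with thallium stimulus after 20 min compound exposure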
# KCNQ1 act = potentiators or activators of human KCNQ1 potassium channel | P51787 | CHO-K1 KCNQ1, thallium flux FluxOR fluorescence; hits give high values | B-score at 10 µM | 310,000 tested, 0.35% active | AID 2648;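 active = fluorescence ratio B-score, a plate-corrected score, at least three library SD, with initial intensity B-score within 5 SD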
#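 System: CHO-K1 cells stably expressing KCNQ1 / Medium: assay buffer for compound exposure, DMSO matched across wells / Reagent: thallium- and potassium-containing depolarizing buffer / Compound: one concentration, matched DMSO / Incubation: 20 min compound pretreatment at room temperature / Measured by: kinetic FluxOR fluorescence, 10 s baseline plus 110 s post-stimulus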
# AI-2 QS modul = modulates the Vibrio harveyi AI-2 quorum sensing system; Vibrio harveyi JMH597 AI-2 luminescence/OD600 ratio, 9 h; hits give low values; strain lacks LuxN and CqsS sensors; 0 = neutral-control median; activity change, % at 7.5 µM; 300,000 tested, 0.4% active; in the data active = activity change below about -75%, passing the limit was not always enough; inconclusive = no clear call, values can overlap the other calls;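 note: luminescence divided by OD600 gain over 9 h not by final OD600 alone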
# Cl transport mod = KCC2 (human) Cl- transport modulation. B-score of Tl+ flux slope (higher = more flux/activation; lower = inhibition) at 10 µM. KCC2 cells, thallium flux FluoZin-2 fluorescence. 190,000 tested, 2.2% active;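 active = thallium flux slope and its plate-corrected score both differing from the plate sample mean at a set confidence after two filtering rounds, in either direction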;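 note: slope of fluorescence scaled to starting intensity during 10 to 20 s after thallium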
# hERG protect = shields human hERG channel from block by proarrhythmic agents; Q12809; CHO-hERG, FluxOR thallium flux, dofetilide IC70 present; activation (rescue from dofetilide block), less the hit threshold, % at 10 µM; 310,000 tested, 0.51% active;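 active = activation above the mean of controls blocked by dofetilide plus 5 SD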;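 note: thallium influx through hERG after potassium depolarization seen as dye fluorescence rise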
# Target sequence (Q12809 whole entry, looked up): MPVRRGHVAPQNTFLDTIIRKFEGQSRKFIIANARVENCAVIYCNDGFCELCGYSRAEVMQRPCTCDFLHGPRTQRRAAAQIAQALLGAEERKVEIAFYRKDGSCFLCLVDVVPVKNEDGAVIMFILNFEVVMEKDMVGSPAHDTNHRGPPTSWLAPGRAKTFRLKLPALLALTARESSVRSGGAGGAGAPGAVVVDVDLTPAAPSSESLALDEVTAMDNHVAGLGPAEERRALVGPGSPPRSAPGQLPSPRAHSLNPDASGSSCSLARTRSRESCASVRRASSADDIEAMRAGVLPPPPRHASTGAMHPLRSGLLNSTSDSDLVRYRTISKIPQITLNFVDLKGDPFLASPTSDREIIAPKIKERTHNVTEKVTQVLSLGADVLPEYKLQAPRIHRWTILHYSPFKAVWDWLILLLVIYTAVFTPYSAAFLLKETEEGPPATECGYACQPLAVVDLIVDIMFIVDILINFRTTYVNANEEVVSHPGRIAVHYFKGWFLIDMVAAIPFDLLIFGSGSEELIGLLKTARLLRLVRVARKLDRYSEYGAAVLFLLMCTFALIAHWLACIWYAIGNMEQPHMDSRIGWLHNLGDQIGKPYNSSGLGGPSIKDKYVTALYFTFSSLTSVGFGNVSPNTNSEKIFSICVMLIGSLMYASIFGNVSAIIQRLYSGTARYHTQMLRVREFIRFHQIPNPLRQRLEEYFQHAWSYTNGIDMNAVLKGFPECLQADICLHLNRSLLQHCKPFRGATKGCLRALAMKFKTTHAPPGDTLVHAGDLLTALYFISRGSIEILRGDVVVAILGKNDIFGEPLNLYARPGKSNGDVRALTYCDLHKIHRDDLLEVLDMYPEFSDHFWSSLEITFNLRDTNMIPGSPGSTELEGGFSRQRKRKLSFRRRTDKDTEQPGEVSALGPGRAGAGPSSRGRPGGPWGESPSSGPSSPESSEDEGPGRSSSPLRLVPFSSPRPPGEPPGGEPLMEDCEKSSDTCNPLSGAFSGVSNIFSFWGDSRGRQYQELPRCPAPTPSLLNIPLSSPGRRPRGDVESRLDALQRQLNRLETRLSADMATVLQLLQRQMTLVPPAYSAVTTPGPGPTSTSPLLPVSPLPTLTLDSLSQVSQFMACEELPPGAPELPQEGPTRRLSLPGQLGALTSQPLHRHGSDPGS
# Mot1-301 SUMO = SUMOylation pathway inhibition by Mot1-301 growth rescue. 320,000 tested, 1% active. S. cerevisiae Mot1-301 growth rescue, ATP luminescence, 38.5C; percent above DMSO median, 100 means doubled. growth rescue, % at 18.8 µM;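 active = every valid replicate shows activation above 250% relative to neutral control wells; inactive = the rest, any valid replicate at or below 250%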;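 note: OY570 slx delta 5 strain wells were the positive control but not used for scaling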
# KCC2 sec1 = confirmation of human KCC2 transport modulators; shares compounds with Cl transport mod; HEK293-KCC2, thallium flux, FluoZin2 fluorescence; hits give high values; normalised thallium flux (F/F0 slope) at 10 µM; 3,700 tested, 15% active; AID 1713;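 active = thallium flux slope above the same plate's solvent-only control mean plus 3 SD; inconclusive = the two replicate wells disagree; inactive = no significant difference from solvent-only control wells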
# KCC2 bumet counter = bumetanide-insensitive thallium flux in KCC2 cells with ouabain, counter-screen; shares compounds with Cl transport mod; HEK293-KCC2 + bumetanide/ouabain, thallium flux FluoZin2; hits give high values; normalized thallium flux at 10 µM; 3,700 tested, 49% active;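 active = thallium entry rate above the same plate's blocked-transporter control wells by more than 3 SD; inconclusive = the two repeat wells disagree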;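 note: raw slope of fluorescence over initial fluorescence between 10 and 20 s after thallium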
# KCC2 secondary2 = confirmation of human KCC2 transport modulators. normalized thallium flux at 10 µM. 3,700 tested, 23% active. AID 1715. shares compounds with Cl transport mod. HEK293-KCC2, thallium flux FluoZin2 fluorescence; actives lie on both sides; F/F0 rise rate, 10–20 s post-thallium;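 active = thallium flux slope more than 3 SD above or below the plate's solvent-only control mean, mostly below; inconclusive = the two repeat wells disagreed; inactive = no significant shift from solvent-only controls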;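 note: raw slope with 0.1% DMSO as baseline and bumetanide as block control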
# HEK counter1 = counter-screen for KCC2 modulators: effect in parental HEK293 cells | shares compounds with Cl transport mod | thallium flux FluoZin2, ouabain; baseline-ratio fluorescence slope, 10–20 s after thallium | thallium flux rate (normalised fluorescence) at 10 µM | 3,700 tested, 46% active | AID 1716;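 active = thallium flux rate significantly above the same plate's solvent-only control wells, beyond their mean plus 3 SD; inconclusive = the two replicate wells gave conflicting results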
# KCC2 ouabain = confirmation of human KCC2 modulators with ouabain. shares compounds with Cl transport mod. HEK293-KCC2, thallium flux FluoZin2 fluorescence; bidirectional: low = inhibitor, high = activator. raw Tl+ flux slope (below DMSO = inhibition, above = activation) at 10 µM. 3,700 tested, 48% active. AID 1717;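 active = thallium flux slope beyond 3 SD from same-plate DMSO control mean in most replicates, usually higher, sometimes lower; inconclusive = repeat tests gave conflicting results; inactive = no significant difference from controls in most replicates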;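 note: slope of initial-normalized fluorescence between seconds 10 and 20 after thallium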
# HEK293 Tl flux2 = acts in parental HEK cells, second KCC2 counter-screen. HEK293 parental, thallium flux FluoZin-2 fluorescence slope. 3,700 tested, 33% active. thallium flux slope at 10 µM. shares compounds with Cl transport mod;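 active = thallium flux slope above the same plate's solvent-control mean plus 3 SD in both duplicate wells; inconclusive = duplicate wells that disagreed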;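 note: run without ouabain in cells lacking the KCC2 cotransporter; slope of fluorescence scaled to its starting value between 10 and 20 s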
# * = called active by the depositor; i = inactive; ? = inconclusive; · = no result shown.
SMILES,KCNQ1 inh,KCNQ1 act,AI-2 QS modul,Cl transport mod,hERG protect,Mot1-301 SUMO,KCC2 sec1,KCC2 bumet counter,KCC2 secondary2,HEK counter1,KCC2 ouabain,HEK293 Tl flux2
COn1cnnc1-c1ccccc1,i,i,7,·,-5,-2,0.0065,0.0046,0.031,0.0076,0.018,0.01
Cc1ccc2c(CC(=O)Nc3nc(C)cs3)coc2c1,i,i,3,·,-6,9,·,·,·,·,·,·
CCN(CC)S(=O)(=O)c1ccc(OCC(=O)NC(=O)Cc2ccccc2)c([N+](=O)[O-])c1,·,·,·,·,·,2,·,·,·,·,·,·
COC(=O)c1ccc(/C=C2\N=C(SC)SC2=O)cc1,i,i,4,0.31,-7,-9,·,·,·,·,·,·
O=c1cc(CN2CCc3ccccc32)c2ccc(O)cc2o1,i,i,-19,·,-6,9,0.0089,0.0062,0.038,0.0035,0.018*,0.01
CN1CCN(S(=O)(=O)c2ccc3c(c2)oc(=O)n3C)CC1,i,i,24,·,-9,288,·,·,·,·,·,·
CN(Cc1ccccc1)c1nc2nonc2nc1N1CCCC(CN2CCCC2=O)C1 (configuration not stated),i,i,3,-5.4*,-9,-5,0.016,0.0045,0.019*,0.0071,0.013,0.0096
CCn1c(O)c(N=NC(=S)NCC2CCCO2)c2ccccc21 (configuration not stated),i,i,25,53*,6.3*,179,0.0071,0.078*,0.058*,0.055*,0.067*,0.056*
Cn1c(=O)c2ncn(CC(=O)N/N=C/c3ccco3)c2n(C)c1=O,i,i,13,0.082,-13,5,·,·,·,·,·,·
N#C/C(=N\Nc1ccccc1Cl)C(=O)c1ccccc1,i,i,13,-4.4*,-10,6,0.0065,0.0048,0.03,?,0.015*,0.0099
O=C(C1CC(c2ccc(F)cc2)=NO1)N1CCc2ccccc2C1 (configuration not stated),i,i,13,-0.77,-6,-10,·,·,·,·,·,·
CC(C)Oc1cccc(-c2cc(C(=O)NC(=S)N(C)c3ccccc3C(=O)O)c3ccccc3n2)c1,i,i,33,4.4*,-9,124,?,0.02*,0.033,0.011*,?,0.014*
CN(C)S(=O)(=O)c1cccc(NC(=O)c2cc3c(cc2Cl)N2CCCCCC2=NS3(=O)=O)c1,i,i,15,-4.5*,-13,9,0.0093,0.0065,0.023*,0.0067,0.014*,0.0091
CCOc1ccc(NS(=O)(=O)c2ccc(NS(=O)(=O)c3ccccc3)cc2)cc1,i,i,7,·,-14,-22,0.0079,0.0063,0.03,0.0074,?,0.011
COc1ccc(OCC(=O)NC(=S)Nc2ccc3c4c(cccc24)CC3)cc1,i,i,11,29*,2,-11,0.011,0.079*,0.035,0.031*,0.036*,0.014*
CCN(CC)c1ccc2cc(-c3nc4ccccc4n3C)c(=O)oc2c1,i,i,24,·,-10,7,0.0044*,0.00034*,0.022*,0.0037*,0.0081*,?
CCCCn1c(SCC(=O)NCc2ccccc2)nc2ccc(N3CCOCC3)cc2c1=O,i,i,2,4*,-13,-5,0.007,0.016*,0.034,0.011*,?,?
Cc1cccc(N2CCN(C(=O)c3ccc(-n4cncn4)c([N+](=O)[O-])c3)CC2)c1C,i,i,30,·,-10,148,·,·,·,·,·,·
CCOC(=O)C(NC(=O)CC)(N1CCc2ccccc2C1)C(F)(F)F (configuration not stated),i,i,0,0.056,-10,18,·,·,·,·,·,·
COc1ccc(S(=O)(=O)N(C)CC(=O)O)c2ccccc12,i,i,-17,3*,1,-2,0.0066,0.0048,0.029,0.008,0.018,0.011
CCOc1ccc(NC(=S)NC(=O)c2ccco2)cc1,i,12*,0,184*,6.1*,44,0.063*,0.18*,0.048*,0.11*,0.098*,0.041*
CN(C(=O)CCN1C(=O)c2ccccc2C1=O)c1ccccc1,i,i,11,·,-6,2,·,·,·,·,·,·
O=C(Cn1nc2ccccc2n1)N/N=C/c1cc(Cl)cc([N+](=O)[O-])c1O,·,·,·,-5.3*,·,·,0.0071,?,0.025*,0.0071,?,0.011
COc1ccccc1-c1cc(C(=O)N2CCCc3ccccc32)no1,i,i,2,-3.9*,-15,6,0.0073,0.0051,0.035,?,0.016*,0.0095
CCOC(=O)CC1Sc2ccccc2NC1=S (configuration not stated),i,i,34,6.9*,-11,10,0.011,0.024*,0.036,?,0.031*,?
CSc1cccc(N2CC(C(=O)N3CCN(S(=O)(=O)c4ccccc4Cl)CC3)CC2=O)c1 (configuration not stated),·,·,·,·,·,9,·,·,·,·,·,·
Cc1sc2nc(SCC(=O)NCCO)n(C)c(=O)c2c1C,i,i,15,·,-8,-1,·,·,·,·,·,·
COC(=O)CCCC1=CC2=C(c3ccccc3)C(=O)C(C)(OC(=O)C3CCCC3)C(=O)C2=CN1Cc1ccc(OC)cc1 (configuration not stated),i,i,12,-2.6*,-15,-2,0.015,0.0042,0.029,0.0065,0.016,0.0087
Cc1ccc(Cn2nnc3c(=O)[nH]c(C(=O)NCc4ccco4)nc32)cc1,i,i,18,-2.8,-3,40,·,·,·,·,·,·

# Screens as filed in PubChem.
